This note sets out measurements from ChEMBL document CHEMBL4118021, “Studies of TAK1-centered polypharmacology with novel covalent TAK1 inhibitors” (Bioorg Med Chem, 2017).

The source made the active and inactive calls. The calls are words filed in the database; no cut-off is given here.

Test [1] concerns the target Alkyldihydroxyacetonephosphate synthase, peroxisomal (Homo sapiens) (UniProt O00116). In words: Binding affinity to AGPS in human NCI-H23 cells at 1 uM by mass spectrometry based pull down assay. It is filed as cell-based. The gist of the method:
(§1)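 NCI-H23 or NCI-H358 cells were grown and lysed. Lysates were incubated overnight at 4 °C with 1 μM biotinylated covalent probe or DMSO, then pulled down on streptavidin beads. Proteins were run on polyacrylamide gels and stained with Coomassie. Bands were excised, digested and identified by mass spectrometry.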

The target in test [2] is Polyadenylate-binding protein 4 (Homo sapiens) (UniProt Q13310). In words: Binding affinity to PABPC4 in human NCI-H23 cells at 1 uM by mass spectrometry based pull down assay. The format is cell-based.
Sequence of Polyadenylate-binding protein 4 (Homo sapiens) (Q13310 whole entry): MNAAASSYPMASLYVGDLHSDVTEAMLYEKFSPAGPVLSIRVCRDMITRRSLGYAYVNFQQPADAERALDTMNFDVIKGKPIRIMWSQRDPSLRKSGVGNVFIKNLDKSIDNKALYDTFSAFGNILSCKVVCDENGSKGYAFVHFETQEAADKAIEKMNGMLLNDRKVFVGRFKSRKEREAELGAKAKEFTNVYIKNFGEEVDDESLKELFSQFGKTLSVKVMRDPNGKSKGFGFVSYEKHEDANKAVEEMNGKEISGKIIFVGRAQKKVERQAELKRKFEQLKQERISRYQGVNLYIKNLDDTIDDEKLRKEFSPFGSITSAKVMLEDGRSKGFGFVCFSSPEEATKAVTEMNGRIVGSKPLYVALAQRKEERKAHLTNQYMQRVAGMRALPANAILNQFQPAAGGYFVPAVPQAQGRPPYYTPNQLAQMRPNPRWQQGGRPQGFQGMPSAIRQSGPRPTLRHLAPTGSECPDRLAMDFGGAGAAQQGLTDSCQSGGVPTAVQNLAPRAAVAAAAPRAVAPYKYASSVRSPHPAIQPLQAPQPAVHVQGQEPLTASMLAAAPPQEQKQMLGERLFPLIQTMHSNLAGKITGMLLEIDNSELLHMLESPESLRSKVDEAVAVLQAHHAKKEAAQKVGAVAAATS
The target in test [3] is T1, 80S Ribosome (Homo sapiens) (UniProt P08865+P42677+P62753+P15880+P23396+P61247+P62701+P22090+P46782+P62081+P62241+P46781+P46783+P62280+P25398+P62277+P62263+P62841+P62244+P62249+P08708+P62269+P39019+P60866+P63220+P62266+P62847+P62851+P62854+P62979+P62857+P62273+P62861+P39023+P36578+P46777+Q02878+P18124+P62424+P62917+P32969+P27635+P62906+P62913+P30050+P26373+P40429+P50914+P61313+P18621+Q07020+Q02543+P84098+P46778+P35268+P62829+P62750+P83731+P61254+P61353+P46776+P46779+P47914+P62888+P62899+P62910+P49207+P42766+P18077+Q9Y3U8+P83881+P61927+P61513+P63173+P62891+P62945+P05388+P05386). As to the kind of experiment: Binding affinity to RPS5 in human NCI-H23 cells at 1 uM by mass spectrometry based pull down assay. The format is cell-based.

Test [4] concerns the target Arginine--tRNA ligase, cytoplasmic (Homo sapiens) (UniProt P54136). In words: Binding affinity to RARS in human NCI-H23 cells at 1 uM by mass spectrometry based pull down assay. It is filed as cell-based.
The target of test [5] is Translation initiation factor eIF2B subunit gamma (Homo sapiens) (UniProt Q9NR50). In words: Binding affinity to EIF2B3 in human NCI-H23 cells at 1 uM by mass spectrometry based pull down assay. The format is cell-based.
Test [6] deals with Probable ATP-dependent RNA helicase DDX6 (Homo sapiens) (UniProt P26196). As to the kind of experiment: Binding affinity to DDX6 in human NCI-H23 cells at 1 uM by mass spectrometry based pull down assay. It is filed as cell-based.
For test [7], the target named is T1, 80S Ribosome (Homo sapiens). In words: Binding affinity to RPL28 in human NCI-H23 cells at 1 uM by mass spectrometry based pull down assay. The format is cell-based.
Test [8] has as its target Protein phosphatase 1G (Homo sapiens) (UniProt O15355). As to the kind of experiment: Binding affinity to PPM1G in human NCI-H23 cells at 1 uM by mass spectrometry based pull down assay. It is filed as cell-based.
In test [9] the target is Pyrroline-5-carboxylate reductase 2 (Homo sapiens) (UniProt Q96C36). As to the kind of experiment: Binding affinity to PYCR2 in human NCI-H23 cells at 1 uM by mass spectrometry based pull down assay. It is filed as cell-based.
Sequence of Pyrroline-5-carboxylate reductase 2 (Homo sapiens) (Q96C36 whole entry): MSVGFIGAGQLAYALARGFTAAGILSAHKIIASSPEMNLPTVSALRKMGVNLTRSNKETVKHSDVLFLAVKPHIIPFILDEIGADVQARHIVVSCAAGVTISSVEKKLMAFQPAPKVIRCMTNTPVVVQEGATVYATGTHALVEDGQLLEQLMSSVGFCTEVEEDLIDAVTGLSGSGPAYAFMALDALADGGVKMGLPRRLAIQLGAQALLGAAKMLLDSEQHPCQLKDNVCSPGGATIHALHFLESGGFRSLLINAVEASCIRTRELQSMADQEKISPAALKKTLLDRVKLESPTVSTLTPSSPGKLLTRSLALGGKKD
The target in test [10] is T1, 80S Ribosome (Homo sapiens). In words: Binding affinity to RPS23 in human NCI-H23 cells at 1 uM by mass spectrometry based pull down assay. The format is cell-based.
The target in test [11] is Histone H2B type 2-F (Homo sapiens) (UniProt Q5QNW6). In words: Binding affinity to HIST2H2BF in human NCI-H23 cells at 1 uM by mass spectrometry based pull down assay. It is filed as cell-based.
For test [12], the target named is T1, 80S Ribosome (Homo sapiens). As to the kind of experiment: Binding affinity to RPS10 in human NCI-H23 cells at 1 uM by mass spectrometry based pull down assay. The format is cell-based.
For test [13], the target named is Calponin-2 (Homo sapiens) (UniProt Q99439). In words: Binding affinity to CNN2 in human NCI-H23 cells at 1 uM by mass spectrometry based pull down assay. The format is cell-based.
Test [14] has as its target Thymidylate kinase (Homo sapiens) (UniProt P23919). In words: Binding affinity to DTYMK in human NCI-H358 cells at 1 uM by mass spectrometry based pull down assay. The format is cell-based.
Test [15] concerns the target N-acetyl-D-glucosamine kinase (Homo sapiens) (UniProt Q9UJ70). In words: Binding affinity to NAGK in human NCI-H358 cells at 1 uM by mass spectrometry based pull down assay. It is filed as cell-based.
Test [16] addresses Pyrroline-5-carboxylate reductase 2 (Homo sapiens) (UniProt Q96C36). As to the kind of experiment: Binding affinity to PYCR2 in human NCI-H358 cells at 1 uM by mass spectrometry based pull down assay. The format is cell-based.
Another test deals with NCI-H358. As to the kind of experiment: Binding affinity to PTGES3L-AARSD1 in human NCI-H358 cells at 1 uM by mass spectrometry based pull down assay. The format is cell-based.
In test [17] the target is Glyoxalase domain-containing protein 4 (Homo sapiens) (UniProt Q9HC38). In words: Binding affinity to GLOD4 in human NCI-H358 cells at 1 uM by mass spectrometry based pull down assay. The format is cell-based.
Sequence of Glyoxalase domain-containing protein 4 (Homo sapiens) (Q9HC38 whole entry, the tested form may be a part): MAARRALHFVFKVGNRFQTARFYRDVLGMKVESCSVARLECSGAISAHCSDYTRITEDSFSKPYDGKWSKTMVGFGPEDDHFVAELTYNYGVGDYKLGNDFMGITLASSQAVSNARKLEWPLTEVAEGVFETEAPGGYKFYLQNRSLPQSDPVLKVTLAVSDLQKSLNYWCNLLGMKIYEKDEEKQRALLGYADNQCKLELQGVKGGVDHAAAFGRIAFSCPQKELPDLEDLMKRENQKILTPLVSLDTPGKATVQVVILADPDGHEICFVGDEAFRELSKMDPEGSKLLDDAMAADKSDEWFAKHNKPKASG
Test [18] concerns the target AH receptor-interacting protein (Homo sapiens) (UniProt O00170). In words: Binding affinity to AIP in human NCI-H358 cells at 1 uM by mass spectrometry based pull down assay. It is filed as cell-based. A digest of the protocol: as §1
Test [19] concerns the target Src substrate cortactin (Homo sapiens) (UniProt Q14247). In words: Binding affinity to CTTN in human NCI-H358 cells at 1 uM by mass spectrometry based pull down assay. The format is cell-based.
The target in test [20] is Thioredoxin-related transmembrane protein 1 (Homo sapiens) (UniProt Q9H3N1). In words: Binding affinity to TMX1 in human NCI-H358 cells at 1 uM by mass spectrometry based pull down assay. The format is cell-based.
The target of test [21] is DNA replication licensing factor MCM6 (Homo sapiens) (UniProt Q14566). As to the kind of experiment: Binding affinity to MCM6 in human NCI-H358 cells at 1 uM by mass spectrometry based pull down assay. It is filed as cell-based.
Sequence of DNA replication licensing factor MCM6 (Homo sapiens) (Q14566 whole entry): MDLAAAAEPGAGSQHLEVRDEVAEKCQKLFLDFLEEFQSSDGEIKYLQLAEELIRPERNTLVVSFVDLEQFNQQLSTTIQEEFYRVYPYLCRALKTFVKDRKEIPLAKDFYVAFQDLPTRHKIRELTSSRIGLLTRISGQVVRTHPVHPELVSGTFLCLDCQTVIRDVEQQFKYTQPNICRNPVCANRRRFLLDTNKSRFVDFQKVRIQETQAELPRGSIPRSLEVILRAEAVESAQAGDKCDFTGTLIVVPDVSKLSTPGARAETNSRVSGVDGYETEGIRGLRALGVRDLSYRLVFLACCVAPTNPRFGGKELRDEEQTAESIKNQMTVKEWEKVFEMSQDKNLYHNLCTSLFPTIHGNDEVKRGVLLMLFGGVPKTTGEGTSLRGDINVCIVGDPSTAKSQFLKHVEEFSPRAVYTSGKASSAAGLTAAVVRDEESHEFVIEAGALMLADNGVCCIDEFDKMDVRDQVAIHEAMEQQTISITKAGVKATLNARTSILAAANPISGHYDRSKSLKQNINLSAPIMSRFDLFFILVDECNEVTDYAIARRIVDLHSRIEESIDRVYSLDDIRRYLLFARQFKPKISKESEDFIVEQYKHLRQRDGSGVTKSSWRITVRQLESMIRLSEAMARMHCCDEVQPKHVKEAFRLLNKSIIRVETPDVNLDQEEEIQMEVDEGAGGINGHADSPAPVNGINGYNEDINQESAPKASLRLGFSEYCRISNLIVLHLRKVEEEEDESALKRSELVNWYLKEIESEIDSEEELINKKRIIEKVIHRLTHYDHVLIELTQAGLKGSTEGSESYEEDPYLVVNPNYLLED
Test [22] has as its target Dual specificity mitogen-activated protein kinase kinase 1 (Homo sapiens) (UniProt Q02750). As to the kind of experiment: Binding affinity to MAP2K1 in human NCI-H358 cells at 1 uM by mass spectrometry based pull down assay. The format is cell-based.
Test [23] concerns the target Jupiter microtubule associated homolog 2 (Homo sapiens) (UniProt Q9H910). In words: Binding affinity to HN1L in human NCI-H358 cells at 1 uM by mass spectrometry based pull down assay. It is filed as cell-based.
The target of test [24] is Serine/threonine-protein kinase RIO3 (Homo sapiens) (UniProt O14730). As to the kind of experiment: Inhibition of full length human RIOK3 (1 to 519 residues) expressed in bacterial expression system assessed as enzyme activity at 1 uM by KINOMEScan assay relative to control. The arrangement: scale not given: the % may be the effect or the level left. A digest of the protocol: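 In vitro ATP-site competition binding assay (KinomeScan) across a panel of 456 kinases. Compound was tested at 1 and 10 μM. The read-out is the binding inhibition score relative to control.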
Sequence of Serine/threonine-protein kinase RIO3 (Homo sapiens) (O14730 whole entry, the tested form may be a part): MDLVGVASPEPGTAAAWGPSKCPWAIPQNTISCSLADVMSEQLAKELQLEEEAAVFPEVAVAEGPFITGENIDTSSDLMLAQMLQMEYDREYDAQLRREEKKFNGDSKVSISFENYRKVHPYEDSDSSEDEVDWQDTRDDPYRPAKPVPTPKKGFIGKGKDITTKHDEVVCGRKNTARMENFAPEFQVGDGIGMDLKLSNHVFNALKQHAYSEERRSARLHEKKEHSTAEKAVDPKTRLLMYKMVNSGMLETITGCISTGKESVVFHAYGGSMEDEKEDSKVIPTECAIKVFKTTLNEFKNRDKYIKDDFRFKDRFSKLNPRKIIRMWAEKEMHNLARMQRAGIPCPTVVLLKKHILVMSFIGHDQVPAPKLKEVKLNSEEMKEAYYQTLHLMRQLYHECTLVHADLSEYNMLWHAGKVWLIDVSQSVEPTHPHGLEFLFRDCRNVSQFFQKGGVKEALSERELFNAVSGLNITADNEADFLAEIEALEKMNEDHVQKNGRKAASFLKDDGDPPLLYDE

Test [25] deals with Receptor-type tyrosine-protein kinase FLT3 (Homo sapiens) (UniProt P36888). As to the kind of experiment: Inhibition of human FLT3 (592 to 969 residues) expressed in bacterial expression system assessed as enzyme activity at 1 uM by KINOMEScan assay relative to control. The arrangement: scale not given: the % may be the effect or the level left. The gist of the method:
(§2)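 In vitro ATP-site competition binding assay across a panel of 456 kinases, with compound tested at 1 and 10 μM.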

In test [26] the target is Platelet-derived growth factor receptor beta (Homo sapiens) (UniProt P09619). As to the kind of experiment: Inhibition of human PDGFRB (582 to 1009 residues) expressed in bacterial expression system assessed as enzyme activity at 10 uM by KINOMEScan assay relative to control. The arrangement: scale not given: the % may be the effect or the level left. A digest of the protocol:
as §2

Sequence of Dual specificity mitogen-activated protein kinase kinase 1 (Homo sapiens) (Q02750 whole entry): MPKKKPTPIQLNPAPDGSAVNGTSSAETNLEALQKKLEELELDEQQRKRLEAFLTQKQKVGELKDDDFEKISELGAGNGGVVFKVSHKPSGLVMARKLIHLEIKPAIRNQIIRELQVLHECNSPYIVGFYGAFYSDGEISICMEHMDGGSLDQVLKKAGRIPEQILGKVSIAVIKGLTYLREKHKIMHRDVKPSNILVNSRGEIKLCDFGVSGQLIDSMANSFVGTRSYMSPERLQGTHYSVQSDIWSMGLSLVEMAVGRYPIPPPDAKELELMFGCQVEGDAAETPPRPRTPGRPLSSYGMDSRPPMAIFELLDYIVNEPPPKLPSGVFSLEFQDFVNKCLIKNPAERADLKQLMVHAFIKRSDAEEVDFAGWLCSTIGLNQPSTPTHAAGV
Sequence of Alkyldihydroxyacetonephosphate synthase, peroxisomal (Homo sapiens) (O00116 whole entry): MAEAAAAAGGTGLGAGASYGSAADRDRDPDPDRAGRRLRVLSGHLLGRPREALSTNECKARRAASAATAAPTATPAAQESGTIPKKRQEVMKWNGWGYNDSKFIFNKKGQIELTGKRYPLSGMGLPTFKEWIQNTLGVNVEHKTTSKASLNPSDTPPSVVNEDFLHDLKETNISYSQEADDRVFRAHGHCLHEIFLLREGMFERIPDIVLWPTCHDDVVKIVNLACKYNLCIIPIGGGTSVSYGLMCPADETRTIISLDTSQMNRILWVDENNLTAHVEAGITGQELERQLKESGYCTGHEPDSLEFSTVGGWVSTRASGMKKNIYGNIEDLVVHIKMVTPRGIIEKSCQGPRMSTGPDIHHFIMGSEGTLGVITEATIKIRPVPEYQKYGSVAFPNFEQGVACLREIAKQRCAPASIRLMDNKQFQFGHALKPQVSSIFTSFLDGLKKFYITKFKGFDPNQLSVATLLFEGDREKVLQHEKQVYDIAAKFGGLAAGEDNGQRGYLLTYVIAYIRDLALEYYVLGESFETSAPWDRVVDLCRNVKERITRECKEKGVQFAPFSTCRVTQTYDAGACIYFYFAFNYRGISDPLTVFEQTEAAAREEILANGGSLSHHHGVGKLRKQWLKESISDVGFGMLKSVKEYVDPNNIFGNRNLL
Sequence of Thymidylate kinase (Homo sapiens) (P23919 whole entry): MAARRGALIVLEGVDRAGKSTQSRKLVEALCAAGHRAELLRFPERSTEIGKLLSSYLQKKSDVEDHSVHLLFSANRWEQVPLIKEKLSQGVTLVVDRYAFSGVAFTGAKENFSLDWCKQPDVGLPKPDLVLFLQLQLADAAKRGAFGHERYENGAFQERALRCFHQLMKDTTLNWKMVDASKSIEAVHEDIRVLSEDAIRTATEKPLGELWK
Sequence of Src substrate cortactin (Homo sapiens) (Q14247 whole entry): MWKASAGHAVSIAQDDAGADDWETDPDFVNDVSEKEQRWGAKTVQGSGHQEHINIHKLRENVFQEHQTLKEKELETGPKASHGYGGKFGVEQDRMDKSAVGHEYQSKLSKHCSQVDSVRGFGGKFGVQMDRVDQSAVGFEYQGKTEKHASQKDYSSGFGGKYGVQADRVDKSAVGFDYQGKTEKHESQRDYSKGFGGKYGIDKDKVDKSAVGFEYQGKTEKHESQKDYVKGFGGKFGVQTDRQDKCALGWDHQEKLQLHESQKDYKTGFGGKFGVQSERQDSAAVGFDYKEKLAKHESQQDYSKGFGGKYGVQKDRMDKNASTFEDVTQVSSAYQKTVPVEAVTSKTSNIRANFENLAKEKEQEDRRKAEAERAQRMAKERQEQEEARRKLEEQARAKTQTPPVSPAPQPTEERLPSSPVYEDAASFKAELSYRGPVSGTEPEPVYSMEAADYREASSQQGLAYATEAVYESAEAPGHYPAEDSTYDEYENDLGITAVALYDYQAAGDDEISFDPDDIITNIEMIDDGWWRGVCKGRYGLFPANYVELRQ
Sequence of AH receptor-interacting protein (Homo sapiens) (O00170 whole entry): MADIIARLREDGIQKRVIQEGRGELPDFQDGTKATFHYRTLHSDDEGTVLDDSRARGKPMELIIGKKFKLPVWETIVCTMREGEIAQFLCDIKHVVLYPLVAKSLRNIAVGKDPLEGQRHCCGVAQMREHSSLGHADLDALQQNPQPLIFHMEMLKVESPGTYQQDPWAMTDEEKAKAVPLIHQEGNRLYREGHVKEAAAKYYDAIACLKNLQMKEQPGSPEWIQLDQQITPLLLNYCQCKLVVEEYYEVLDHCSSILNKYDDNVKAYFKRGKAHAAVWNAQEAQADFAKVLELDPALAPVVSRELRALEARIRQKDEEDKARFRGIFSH
Sequence of Jupiter microtubule associated homolog 2 (Homo sapiens) (Q9H910 whole entry, the tested form may be a part): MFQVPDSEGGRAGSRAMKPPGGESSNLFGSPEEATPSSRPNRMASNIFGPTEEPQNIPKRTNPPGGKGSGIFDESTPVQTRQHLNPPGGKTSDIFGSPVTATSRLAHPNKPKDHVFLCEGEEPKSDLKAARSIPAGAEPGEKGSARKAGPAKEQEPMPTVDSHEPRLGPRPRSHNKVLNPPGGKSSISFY

As to `C=CC(=O)Nc1ccccc1Nc1nc(Nc2ccc(N3CCN(CCOCCOCCOCCNC(=O)CCCC[C@@H]4SC[C@@H]5NC(=O)N[C@@H]54)CC3)cc2)ncc1Cl`, the result in [1], in test [2], in test [3], in test [4], in test [5] and in [6] was Active. Further, the outcome in [7], in test [8], in test [9], in [10], in test [11] and in [12] was Active. Besides, the outcome (in test [13]; in test [14]; in [15]; in [16]; with NCI-H358; in test [17]) was Active. Also, the outcome in [18], in test [19], in test [20], in test [21], in test [22] and in test [23] was Active.

Take `COc1cc(O)c2c(c1)/C=C/C[C@H](O)[C@H](O)C(=O)/C=C\C[C@H](C)OC2=O`: the Activity in test [24] turned out to be 74%; in test [25] it was 4.2%; in [26], 0.05%.
